This note sets out measurements from ChEMBL document CHEMBL1130029 (J Med Chem, 1997).

Structures are written as SMILES. Where “and” joins values, the source holds several entries; their conditions need not be identical. Equal entries are not always repeated.

The nature of data set [1]: Oral bioavailability in Rhesus monkey (dose 16 mg/kg). Type of data set: ADME, organism-based, Macaca mulatta. The settings on record: in vivo. The gist of the method: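 Two female and two male rhesus monkeys were dosed orally (16 mg/kg) and then iv (1 mg/kg) after a 2-week washout. Plasma was sampled from 1 min to 8 h, extracted liquid-liquid into benzene or cyclohexane, and quantified by reverse-phase HPLC (detection limit 10 ng/mL). AUC was calculated by the trapezoidal rule, and bioavailability = (AUCpo/dose)/(AUCiv/dose) × 100.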

The test system of data set [2] is Rhesus monkey. The data set is described as follows: In vivo plasma levels in Rhesus monkey was determined at a dose of 8 mg/kg administered orally. The settings on record: Cercopithecidae. Type of data set: functional, organism-based. Set-up: dose 8 mg/kg.
Data set [3] relates to Rhesus monkey. Description: In vivo plasma levels in Rhesus monkey was determined at a dose of 8 mg/kg administered orally; none detected. Type of data set: functional, organism-based. Set-up: dose 8 mg/kg. The note with it: Cercopithecidae.
The subject of data set [4] is Human rhinovirus sp. Description: Compound was tested for resistance (survivors(%)) by extended cycle replication assay conducted in 1 ug/mL Enviroxime.(3A amino acid substitution Gly 72 to Ser). Type of data set: functional. Put shortly: (§1)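 Values are expressed relative to a no-drug control. Mutants of rhinovirus 14 were isolated, sequenced and assayed for resistance by earlier-reported procedures.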

The subject of data set [5] is Human rhinovirus sp. Description: Compound was tested for resistance (survivors(%)) by extended cycle replication assay conducted in 1 ug/mL Enviroxime.(3A amino acid substitution Glu 34 to Val). Type of data set: functional. Put shortly:
as §1

In data set [6] the test system is Human rhinovirus sp. The data set is described as follows: Compound was tested for resistance (survivors(%)) by extended cycle replication assay conducted in 1 ug/mL Enviroxime.(3A amino acid substitution Asp 28 to Tyr). Type of data set: functional. Put shortly: as §1
Data set [7] has as its system Human rhinovirus sp. Description: Compound was tested for resistance (survivors(%)) by extended cycle replication assay conducted in 1 ug/mL Enviroxime.(3A amino acid substitution Ile 42 to Val). Type of data set: functional. The gist of the method:
as §1

Data set [8] concerns Human rhinovirus sp. The data set is described as follows: Compound was tested for resistance (survivors(%)) by extended cycle replication assay conducted in 1 ug/mL Enviroxime.(3A amino acid substitution Ile 32 to Val). It counts as functional. The gist of the method: as §1
Data set [9] has as its system Human rhinovirus sp. The data set is described as follows: Compound was tested for resistance (survivors(%)) by extended cycle replication assay conducted in 1 ug/mL Enviroxime.(3A amino acid substitution Met 54 to Ile). Type of data set: functional. Put shortly: as §1
Data set [10] relates to Human rhinovirus sp. Description: Compound was tested for resistance (survivors(%)) by extended cycle replication assay conducted in 1 ug/mL Enviroxime.(3A amino acid substitution Glu 51 to Val). Type of data set: functional. The gist of the method:
as §1

The test system of data set [11] is Human rhinovirus sp. Description: Compound was tested for resistance (survivors(%)) by extended cycle replication assay conducted in 1 ug/mL Enviroxime. wild type. Type of data set: functional. Put shortly: as §1
Data set [12] concerns Human rhinovirus sp. Description: Compound was tested for resistance (survivors(%)) by extended cycle replication assay conducted in 1 ug/mL Enviroxime.(3A amino acid substitution Ile 77 to Val). It counts as functional. The gist of the method: as §1
Data set [13] has as its system Monkey. The data set is described as follows: In vitro hepatic microsomal metabolism in monkey. It counts as functional. The note with it: Cercopithecidae, Liver. Put shortly:
(§2)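 Microsomes from F344 rat, beagle dog, cynomolgus monkey or pooled human were incubated at 37 °C in a shaking bath. The oxidative arm used pH 7.4 Tris with NADPH and was run 3 h. The glucuronidation arm used pH 7.4 Tris-Brij with MgCl2 and UDPGA and was run 1 h. Compound was added from an acetone stock. Reactions were stopped with chilled acetonitrile, and unincubated controls were compared. Remaining parent was measured by HPLC.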

The species named for data set [14] is Canis familiaris. Description: In vitro hepatic microsomal metabolism in dog. Type of data set: functional. The note with it: Canis lupus familiaris, Liver. Put shortly: as §2
The species entered for data set [15] is Mus musculus. Description: In vitro hepatic microsomal metabolism in mouse. The note with it: Liver. It counts as functional.
The species entered for data set [16] is Homo sapiens. The data set is described as follows: In vitro hepatic microsomal metabolism in human. Type of data set: functional. The note with it: Liver. Put shortly: as §2
For data set [17], the species on record is Rattus norvegicus. Description: In vitro hepatic microsomal metabolism in rat. The settings on record: Liver. It counts as functional. Put shortly: as §2
The species named for data set [18] is Rattus norvegicus. The data set is described as follows: In vitro hepatic microsomal metabolism in rat. Type of data set: functional. The note with it: Liver. Put shortly:
as §2

Data set [19] is filed under the species Mus musculus. Description: In vitro Hepatic microsomal metabolism in mouse. It counts as functional. The settings on record: Liver.
For data set [20], the system named is rhinovirus B14. The data set is described as follows: % survivors was determined against mutants of human rhinovirus 14 by extended cycle replication assay in 1 ug/mL enviroxime. It counts as functional. Put shortly: as §1
For data set [21], the system named is rhinovirus B14. Description: (§3) % survivors was determined against mutants of human rhinovirus 14 by extended cycle replication assay in 1 ug/mL enviroxime by different amino acid substitution. It counts as functional. The gist of the method:
as §1

In data set [22] the test system is Human rhinovirus sp. The description is as §3. It counts as functional. The gist of the method:
as §1

The test system of data set [23] is rhinovirus B14. The data set is described as follows: % survivors was determined against mutants of human rhinovirus 14 by extended cycle replication assay in 1 ug/mL enviroxime by different amino acid substitution by different amino acid substitution. Type of data set: functional. Put shortly: as §1

In the case of `C#C/C=C(\c1ccc([S+](C)[O-])cc1)c1ccc2nc(N)n(S(=O)(=O)C(C)C)c2c1` (configuration not stated), the bioavailability in [1] is 3%.
Take `C#C/C=C(\c1ccccc1)c1ccc2nc(N)n(S(=O)(=O)C(C)C)c2c1`: the bioavailability in data set [1] turned out to be 9%. This compound also had a Plasma concentration in data set [2] of 70 ng/mL.
On to `C=C/C=C(\c1ccccc1)c1ccc2nc(N)n(S(=O)(=O)C(C)C)c2c1`, for which the Plasma concentration result in data set [3] was “none detected”.
As for `C#C/C=C(\c1ccc(SC)cc1)c1ccc2nc(N)n(S(=O)(=O)C(C)C)c2c1`, in [1], the bioavailability was found to be 5%.
With `C#C/C=C(\c1ccc(OC)cc1)c1ccc2nc(N)n(S(=O)(=O)C(C)C)c2c1`, the bioavailability in data set [1] turned out to be 5%. For the same compound, the Survivors in data set [4] turned out to be 6.8%; in data set [5] it was 5%; in data set [6], 4.7%; in data set [7], 5.6%; in data set [8], 2.3%; in data set [9], 3.5%. The Survivors in data set [10] is given as 3.8%; in [11] it was 0.05%; in data set [12] it was 2.2%.
In data set [1], `C#C/C=C(\c1ccc(OCC)cc1)c1ccc2nc(N)n(S(=O)(=O)C(C)C)c2c1` registered a bioavailability of 4%.
`C#C/C=C(\c1ccc(F)cc1)c1ccc2nc(N)n(S(=O)(=O)C(C)C)c2c1` came in with a bioavailability in data set [1] of 23%. Further, the Metabolism is 37% in [13]; 31% in [14]; 13% in data set [15]; 12% in data set [16]; 29% in [17].
Consider `C/C=C(\c1ccccc1)c1ccc2nc(N)n(S(=O)(=O)C(C)C)c2c1` [ENVIRADENE], for which the Metabolism was found to be 88% in data set [13]; 27% in data set [18]; 36% in data set [19]; 40% in [14]; 73% in data set [16]. In addition, the Plasma concentration in data set [2] is 14 ng/mL; in data set [2] (tested as the 2H-labelled form), 10 ng/mL.
As to `CC(C)S(=O)(=O)n1c(N)nc2ccc(/C(=N/O)c3ccccc3)cc21` [ENVIROXIME], the Metabolism came to 80% in data set [13]; 37% in [14]; 24% in data set [15]; 98% in [16]; 39% in data set [17]. Also, the Survivors in data set [4] was 4.9%; in data set [5], 1.5%; in data set [20], 0.6% and 2.1%; in data set [6] it was 2%; in data set [7], 1.7%; in data set [8] it was 0.7%. For the same compound, the Survivors was 1.9% in data set [9]; 5.5% in data set [21]; 1.1% and 0.03% in data set [22]; 1.3% in data set [10]; 0.07% in data set [11]; 0.7% in data set [12]. In addition, the Survivors in data set [23] came to 1.5%.
